The results in this text go back to ChEMBL document CHEMBL3745665, “Discovery of benzamides as potent human β3 adrenergic receptor agonists” (Bioorg Med Chem Lett, 2016).

Molecules are shown by their SMILES.

As usually defined, the EC50 is the concentration at which the effect is half-maximal. What is called IC50 is the midpoint of a concentration-inhibition curve. What is called half-life is how long it takes for the measured level to halve. Usually bioavailability stands for dose-corrected exposure relative to a reference, in per cent.

Data set [1] has as its target T1, Beta-3 adrenergic receptor (Homo sapiens, UniProt P13945). Briefly: Agonist activity at human beta-3 adrenergic receptor expressed in CHO cells assessed as increase in cAMP level after 30 mins by LANCE TR-FRET assay. It counts as functional, cell-based.
Target sequence in this assay (P13945 whole entry): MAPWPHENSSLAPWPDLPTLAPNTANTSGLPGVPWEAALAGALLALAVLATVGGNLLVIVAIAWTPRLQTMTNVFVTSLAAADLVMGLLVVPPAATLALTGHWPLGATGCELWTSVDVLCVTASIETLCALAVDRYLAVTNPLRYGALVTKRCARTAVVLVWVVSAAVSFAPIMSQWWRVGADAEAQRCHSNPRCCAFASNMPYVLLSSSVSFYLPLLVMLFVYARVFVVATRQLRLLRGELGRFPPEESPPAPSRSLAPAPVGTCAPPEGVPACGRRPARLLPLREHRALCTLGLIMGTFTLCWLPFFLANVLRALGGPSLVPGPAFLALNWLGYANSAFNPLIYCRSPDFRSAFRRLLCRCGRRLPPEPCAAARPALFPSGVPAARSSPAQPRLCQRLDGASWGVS
The target in data set [2] is T1, Beta-3 adrenergic receptor. Briefly: Agonist activity at human beta-3 adrenergic receptor expressed in CHO cells assessed as increase in cAMP level after 30 mins by LANCE TR-FRET assay relative to R-(-)-isoproterenol. In kind it is functional, cell-based. Summed up:
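Efficacy: the fitted maximal value of each test compound's concentration–response curve, expressed as a percent of the maximal response to R-(−)-isoproterenol.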
Target sequence in this assay (P13945 whole entry, looked up): as the sequence (P13945 whole entry) above
On the technique in general: cAMP levels reflect the balance of adenylyl cyclase and phosphodiesterase activity.

Data set [3] concerns the target Beta-1 adrenergic receptor (Homo sapiens, UniProt P08588). Briefly: Displacement of [125I]CYP from human beta-1 adrenergic receptor expressed in CHO cell membrane after 1 hr by scintillation counting method. In kind it is cell membranes. (In general: Displacement assays read how much labelled ligand stays bound in the presence of the test substance.)
Data set [4] has as its target Beta-2 adrenergic receptor (Homo sapiens, UniProt P07550). Briefly: Displacement of [125I]CYP from human beta-2 adrenergic receptor expressed in CHO cell membrane after 1 hr by scintillation counting method. In kind it is cell membranes.
For data set [5], the target named is Voltage-gated inwardly rectifying potassium channel KCNH2 (Homo sapiens, UniProt Q12809). Briefly: Inhibition of human ERG by IKr binding assay.
Chain of Voltage-gated inwardly rectifying potassium channel KCNH2 (Q12809 whole entry): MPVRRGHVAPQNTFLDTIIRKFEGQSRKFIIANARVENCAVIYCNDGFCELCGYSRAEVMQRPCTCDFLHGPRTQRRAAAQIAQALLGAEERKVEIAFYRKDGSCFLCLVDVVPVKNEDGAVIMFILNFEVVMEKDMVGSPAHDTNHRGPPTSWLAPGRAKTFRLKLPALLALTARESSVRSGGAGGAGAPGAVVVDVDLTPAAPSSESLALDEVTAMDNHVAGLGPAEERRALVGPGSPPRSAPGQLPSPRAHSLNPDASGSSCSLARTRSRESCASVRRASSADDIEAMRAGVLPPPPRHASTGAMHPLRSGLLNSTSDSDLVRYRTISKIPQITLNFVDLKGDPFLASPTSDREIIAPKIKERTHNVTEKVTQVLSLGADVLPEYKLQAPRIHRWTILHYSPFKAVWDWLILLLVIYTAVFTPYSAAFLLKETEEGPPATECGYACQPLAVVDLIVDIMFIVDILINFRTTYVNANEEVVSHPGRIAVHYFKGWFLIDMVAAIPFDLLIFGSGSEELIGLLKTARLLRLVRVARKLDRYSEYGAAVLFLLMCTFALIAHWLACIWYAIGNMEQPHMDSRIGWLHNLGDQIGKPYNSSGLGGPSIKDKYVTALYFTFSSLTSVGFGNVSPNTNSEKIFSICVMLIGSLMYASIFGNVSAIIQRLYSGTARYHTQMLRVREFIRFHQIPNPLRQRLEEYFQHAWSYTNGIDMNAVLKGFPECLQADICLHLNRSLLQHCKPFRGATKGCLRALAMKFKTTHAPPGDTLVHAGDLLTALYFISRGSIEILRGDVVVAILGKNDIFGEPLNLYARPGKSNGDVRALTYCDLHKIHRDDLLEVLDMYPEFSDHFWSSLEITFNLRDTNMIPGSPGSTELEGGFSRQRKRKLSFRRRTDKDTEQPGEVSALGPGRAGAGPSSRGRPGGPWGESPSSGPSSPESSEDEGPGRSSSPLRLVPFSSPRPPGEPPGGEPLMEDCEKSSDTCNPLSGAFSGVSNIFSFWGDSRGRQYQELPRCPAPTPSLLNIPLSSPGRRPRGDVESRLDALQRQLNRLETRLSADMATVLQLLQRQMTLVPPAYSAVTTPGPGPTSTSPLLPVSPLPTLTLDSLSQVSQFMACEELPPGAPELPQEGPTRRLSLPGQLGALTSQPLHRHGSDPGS
Data set [6] can be described thus: Plasma clearance in rat at 1 mg/kg, iv or 2 mg/kg, po. It counts as ADME, organism-based.
Data set [7] in a line: Plasma clearance in dog at 0.5 mg/kg, iv or 2 mg/kg, po. It counts as ADME, organism-based, Canis lupus familiaris.
A short description of data set [8]: Volume of distribution in rat at 1 mg/kg, iv or 2 mg/kg, po. In kind it is ADME, organism-based. As to conditions: in vivo.
Data set [9] can be described thus: Volume of distribution in dog at 0.5 mg/kg, iv or 2 mg/kg, po. In kind it is ADME, organism-based, Canis lupus familiaris. As to conditions: in vivo.
A short description of data set [10]: Half life in rat at 1 mg/kg, iv or 2 mg/kg, po. Particulars: in vivo. In kind it is ADME, organism-based.
Data set [11] can be described thus: Half life in dog at 0.5 mg/kg, iv or 2 mg/kg, po. It counts as ADME, organism-based, Canis lupus familiaris. Particulars: in vivo.
A further data set relates to Rattus norvegicus. Briefly: Dose normalized AUC in rat at 2 mg/kg, po. It counts as ADME, organism-based. Particulars: in vivo.
A further data set relates to Canis familiaris. Briefly: Dose normalized AUC in dog at 2 mg/kg, po. As to conditions: in vivo. It counts as ADME, organism-based, Canis lupus familiaris.
Data set [12] in a line: Oral bioavailability in rat at 2 mg/kg. In kind it is ADME, organism-based. Particulars: in vivo.
Data set [13] can be described thus: Oral bioavailability in dog at 2 mg/kg. It counts as ADME, organism-based, Canis lupus familiaris. Particulars: in vivo.
The next data set relates to Rhesus monkey. Briefly: Dose normalized AUC in po dosed rhesus monkey. In kind it is ADME, organism-based, Macaca mulatta. Particulars: in vivo.
Data set [14] can be described thus: Plasma clearance in rhesus monkey. In kind it is ADME, organism-based, Macaca mulatta.
Data set [15] can be described thus: Volume of distribution in rhesus monkey. In kind it is ADME, organism-based, Macaca mulatta. Particulars: in vivo.
Data set [16] can be described thus: Half life in rhesus monkey. In kind it is ADME, organism-based, Macaca mulatta. As to conditions: in vivo.
The nature of data set [17]: Oral bioavailability rhesus monkey. Particulars: in vivo. It counts as ADME, organism-based, Macaca mulatta.
A short description of data set [18]: Stability in human liver microsomes assessed as residual compound after 45 mins. It counts as ADME. As to conditions: read-out: Stability. On the technique in general: Liver microsomes are a subcellular fraction often used to study metabolism.
A short description of data set [19]: Stability in dog liver microsomes assessed as residual compound after 45 mins. In kind it is ADME, Canis lupus familiaris. As to conditions: read-out: Stability.
A short description of data set [20]: Stability in rat liver microsomes assessed as residual compound after 45 mins. Particulars: read-out: Stability. In kind it is ADME.
Data set [21] is described as follows: Stability in rhesus monkey liver microsomes assessed as residual compound after 45 mins. In kind it is ADME, Macaca mulatta. As to conditions: read-out: Stability.
Data set [22] is described as follows: Stability in human hepatocytes assessed as residual compound after 60 mins. As to conditions: read-out: Stability. In kind it is ADME, cell-based, Hepatocyte.
The nature of data set [23]: Stability in dog hepatocytes assessed as residual compound after 60 mins. It counts as ADME, cell-based, Canis lupus familiaris, Hepatocyte. Particulars: read-out: Stability.
The nature of data set [24]: Stability in rat hepatocytes assessed as residual compound after 60 mins. In kind it is ADME, cell-based, Hepatocyte. Particulars: read-out: Stability.

Chain of Beta-1 adrenergic receptor (P08588 whole entry): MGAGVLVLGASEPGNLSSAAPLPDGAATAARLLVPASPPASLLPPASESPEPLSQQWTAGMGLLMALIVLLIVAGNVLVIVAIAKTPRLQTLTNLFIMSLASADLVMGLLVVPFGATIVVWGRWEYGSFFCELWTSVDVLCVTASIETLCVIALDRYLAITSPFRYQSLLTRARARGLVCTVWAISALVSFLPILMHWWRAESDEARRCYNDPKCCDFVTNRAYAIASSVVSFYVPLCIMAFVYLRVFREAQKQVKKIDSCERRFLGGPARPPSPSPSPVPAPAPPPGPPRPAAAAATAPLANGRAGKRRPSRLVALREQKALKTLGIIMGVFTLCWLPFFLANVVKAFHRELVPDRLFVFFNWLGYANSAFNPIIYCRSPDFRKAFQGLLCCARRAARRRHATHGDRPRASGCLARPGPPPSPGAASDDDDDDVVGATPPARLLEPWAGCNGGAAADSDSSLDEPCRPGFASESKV
Chain of Beta-2 adrenergic receptor (P07550 whole entry): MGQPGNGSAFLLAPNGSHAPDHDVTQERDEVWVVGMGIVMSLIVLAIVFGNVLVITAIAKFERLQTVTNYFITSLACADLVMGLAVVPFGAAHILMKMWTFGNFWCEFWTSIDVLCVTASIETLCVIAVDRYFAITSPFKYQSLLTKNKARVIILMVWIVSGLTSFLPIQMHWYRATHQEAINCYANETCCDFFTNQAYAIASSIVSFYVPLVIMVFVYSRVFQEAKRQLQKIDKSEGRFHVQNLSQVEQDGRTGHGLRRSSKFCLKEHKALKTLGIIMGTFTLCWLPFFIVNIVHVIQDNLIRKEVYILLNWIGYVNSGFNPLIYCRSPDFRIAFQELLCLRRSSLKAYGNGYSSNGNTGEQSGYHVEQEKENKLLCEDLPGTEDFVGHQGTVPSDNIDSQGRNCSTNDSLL

Consider `Nc1nc(CNC(=O)c2ccc(C[C@@H]3CC[C@H]([C@H](O)c4ccccc4)N3)cc2)cs1`, for which the EC50 in data set [1] was 0.024 µM. Also, the %max in data set [2] was found to be 84%. Further, the half-maximal inhibitory concentration (IC50) is more than 20 µM in data set [3], 5.2 µM in data set [4] and more than 30 µM in data set [5].

Regarding `Cn1nnc([C@H]2[C@@H]3CN(C(=O)c4ccc(C[C@@H]5CC[C@H]([C@H](O)c6ccccc6)N5)cc4)C[C@@H]32)n1`, the EC50 in [1] is 0.0054 µM. The %max in [2] came to 97%. Besides, the IC50 in data set [3] is more than 20 µM; in data set [4] it was more than 20 µM; in data set [5], 17 µM. In addition, the clearance is 29 mL/min/kg in data set [6] and 19 mL/min/kg in [7]. In addition, the Vd in data set [8] came out at 6.5 L/kg; in [9] it was 5.5 L/kg. The half-life in data set [10] was 3.2 h; in data set [11], 3.7 h. Further, the AUC/dose in the data set on Rattus norvegicus is 0.73 µM·h/mg/kg; in the data set with Canis familiaris, 0.99 µM·h. Further, the values for the bioavailability in data set [12] and in data set [13] were 56% and 51%, respectively.

For `CCOC(=O)[C@H]1[C@@H]2CN(C(=O)c3ccc(C[C@@H]4CC[C@H]([C@H](O)c5ccccc5)N4)cc3)C[C@@H]21`, the concentration for a half-maximal effect (EC50) in data set [1] was 0.00049 µM. Also, the %max in data set [2] is 90%. Also, the IC50 in [3] is more than 20 µM; in [4], 13.4 µM.

In the case of `CCS(=O)(=O)C1CCN(C(=O)c2ccc(C[C@@H]3CC[C@H]([C@H](O)c4ccccc4)N3)cc2)CC1`, the EC50 in data set [1] was 0.0097 µM. Moreover, the %max in [2] was 100%. Moreover, the IC50 was more than 20 µM in [3], more than 20 µM in data set [4] and more than 60 µM in data set [5].

For `CCOC(=O)C1CCN(C(=O)c2ccc(C[C@@H]3CC[C@H]([C@H](O)c4ccccc4)N3)cc2)CC1`, in data set [1], the 50% effective concentration (EC50) stood at 0.063 µM. Also, the %max in data set [2] came out at 95%. Moreover, the half-inhibitory concentration (IC50) in data set [3] was more than 20 µM; in data set [4], 10.9 µM.

Consider `CCc1nnc([C@H]2[C@@H]3CN(C(=O)c4ccc(C[C@@H]5CC[C@H]([C@H](O)c6ccccc6)N5)cc4)C[C@@H]32)o1`, for which the figures for the AUC/dose with Rhesus monkey, with Rattus norvegicus and in the data set with Canis familiaris were 0.06 µM·h, 0.21 µM·h/mg/kg and 0.46 µM·h, respectively. Also, in [1], the concentration for a half-maximal effect (EC50) was 0.0031 µM. The %max in data set [2] was determined as 97%. For the same molecule, the IC50 in data set [3] and in [4] was more than 20 µM each time. For the same molecule, the clearance in data set [6] came out at 56 mL/min/kg; in [7], 36 mL/min/kg; in [14], 30 mL/min/kg. For the same molecule, the Vd came out at 9.3 L/kg in [8], 9.2 L/kg in data set [9] and 5.2 L/kg in [15]. Besides, the half-life was 3 h in data set [10], 3.7 h in [11] and 2.4 h in [16]. The bioavailability turned out to be 33% in data set [12], 44% in [13] and 5% in [17].

On to `O=C(c1ccc(C[C@@H]2CC[C@H]([C@H](O)c3ccccc3)N2)cc1)N1C[C@@H]2[C@H](C1)[C@H]2c1nnco1`, for which, in [1], the EC50 turned out to be 0.0017 µM. The %max in [2] came out at 101%. Moreover, the concentration for half-maximal inhibition (IC50) in [3] was more than 20 µM; in [4], more than 20 µM; in [5], 55 µM. For the same molecule, the clearance in data set [6] stood at 62 mL/min/kg. In addition, the Vd in [8] was 9 L/kg. In data set [10], this molecule gave a half-life of 1.4 h. Moreover, in the data set on Rattus norvegicus, the AUC/dose was 0.26 µM·h/mg/kg. In data set [12], this molecule registered a bioavailability of 43%. For the same molecule, the remaining at 0.75 h is 84% in data set [18], 73% in data set [19], 98% in data set [20] and 80% in [21]. Moreover, the remaining at 1 h in [22], in [23] and in [24] was not below 85% each time.

On to `O=C(Nc1ccc(C[C@@H]2CC[C@H]([C@H](O)c3cccnc3)N2)cc1)C1CCc2ccnn21` (some centres undefined), for which the EC50 in [1] came out at 0.0037 µM. In addition, in data set [2], the %max was 84%.

Take `O=C(c1ccc(C[C@@H]2CC[C@H]([C@H](O)c3ccccc3)N2)cc1)N1CCC2(CCOC2=O)CC1`: the EC50 in [1] was determined as 0.0033 µM. For the same molecule, the %max in data set [2] came to 89%. Moreover, the IC50 is more than 20 µM in data set [3], 5.6 µM in data set [4] and 46 µM in data set [5]. For the same molecule, the clearance in [6] is 56 mL/min/kg; in [7] it was 31 mL/min/kg. Also, the values for the Vd in data set [8] and in [9] were 7.2 L/kg and 7.4 L/kg, respectively. For the same molecule, the half-life in data set [10] is 2.5 h; in [11], 3.2 h. Moreover, the AUC/dose in the data set on Rattus norvegicus amounted to 0.21 µM·h/mg/kg; in the data set on Canis familiaris it was 0.23 µM·h. The bioavailability in data set [12] is 31%; in data set [13] it was 17%. For the same molecule, the remaining at 0.75 h in [18] amounted to 53%; in data set [19] it was 78%; in data set [20] it was 56%.

On to `CCOC(=O)[C@@H]1[C@@H]2CN(C(=O)c3ccc(C[C@@H]4CC[C@H]([C@H](O)c5ccccc5)N4)cc3)C[C@@H]21`, for which the EC50 in data set [1] was determined as 0.075 µM. For the same molecule, the %max in [2] worked out at 97%. For the same molecule, the 50% inhibitory concentration (IC50) in data set [3] and in data set [4] was more than 20 µM in each case.

Regarding `Nc1nc(CC(=O)Nc2ccc(C[C@@H]3CC[C@H]([C@H](O)c4ccccc4)N3)cc2)cs1`, in [2], the %max stood at 99%.

As to `CC1(C)CC2(CCN(C(=O)c3ccc(C[C@@H]4CC[C@H]([C@H](O)c5ccccc5)N4)cc3)CC2)C(=O)O1`, in data set [1], the EC50 was 0.0019 µM. Further, in [2], the %max was found to be 85%. For the same molecule, the half-inhibitory concentration (IC50) in data set [3] is more than 20 µM; in data set [4], 11 µM; in data set [5], 31 µM. Moreover, the clearance in [6] worked out at 86 mL/min/kg. This molecule had a Vd in data set [8] of 9.5 L/kg. For the same molecule, the half-life in [10] is 2 h. Further, in the data set with Rattus norvegicus, the AUC/dose came out at 0.16 µM·h/mg/kg. For the same molecule, the bioavailability in data set [12] worked out at 38%.
